This is a sample that favours compounds with a hit; in the whole collection about 1.1% have one here.
GSK3beta inhib: human GSK3beta kinase inhibition; activity score (negative = inhibition), % at 10 µM; GST-GSK3beta kinase, ADP-Glo luminescence, 60 min; active compounds read low; hit rate 0.038% among 300,000; P49841;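 active = more than half of replicate wells score below -50%, meaning over 50% inhibition versus plate controls; inconclusive = some replicates but at most half score below -50%; inactive = no replicate scores below -50%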;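 note: 0% = median DMSO wells and -100% = median GW8510 positive control wells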
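Test system: GST-fused GSK3beta enzyme, cell-free | Quantity: 1.6 ng GST-GSK3beta enzyme per well | Reagent: 25 µM ATP with peptide substrate | Schedule: 60 min enzyme reaction, room temperature | Signal: Luminescent ADP-Glo measurement of ADP formed | Read-out basis: Score relative to plate controls | Control set: DMSO and 20 µM GW8510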
SR-BI uptake up: enhances SR-BI lipid uptake from DiI-HDL | CHO ldlA[mSR-BI] cells, DiI-HDL uptake fluorescence, 3 h; 100 = double the neutral-control signal | activation, % at 12.5 µM | hit rate 0.096% among 320,000 | AID 504775;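 active = mean replicate activation of at least 60% and every replicate at or above 60%; inconclusive = mean or all-replicate condition met, but not both; inactive = mean below 60% and not all replicates reaching 60%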;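 note: 0% = median plate neutral-control signal and 100% = twice that signal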
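Assay system: LDL receptor-deficient CHO ldlA cells overexpressing murine SR-BI / Medium: BSA-supplemented, HEPES-buffered Ham's F12, pH 7.4 / Probe or stimulus: DiI-labelled HDL at 10 µg/mL final / Timing: compound with DiI-HDL co-incubation, 3 h at 37 °C / Technique: bottom-read cell fluorescence after medium removal, ex 550/em 595 nm / Measure: HDL uptake via cellular fluorescence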
CDK5 p35 inh: inhibitors of human CDK5/p35 kinase | Q00535+Q15078 | Recombinant CDK5/p35, ADP-Glo luminescence, 60 min | inhibition, % at 10 µM | hit rate 0.01% among 330,000;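 active = highest replicate inhibition of at least 50% and at least 75% of replicates reaching 50%; inconclusive = only one of the two criteria met; inactive = both criteria failed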;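 note: plate controls were DMSO neutral control for no effect and GW8510 at 10 µM for full effect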
Target sequence (Q00535 whole entry, looked up): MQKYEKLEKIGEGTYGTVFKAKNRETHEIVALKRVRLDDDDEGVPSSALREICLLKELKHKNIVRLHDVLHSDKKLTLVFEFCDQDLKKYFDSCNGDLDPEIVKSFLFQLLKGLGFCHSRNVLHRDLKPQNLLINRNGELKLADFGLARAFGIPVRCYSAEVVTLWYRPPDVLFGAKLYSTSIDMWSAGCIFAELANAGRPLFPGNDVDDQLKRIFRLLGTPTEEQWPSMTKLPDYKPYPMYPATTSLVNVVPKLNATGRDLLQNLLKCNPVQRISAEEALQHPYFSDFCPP
Target sequence (Q15078 whole entry, looked up): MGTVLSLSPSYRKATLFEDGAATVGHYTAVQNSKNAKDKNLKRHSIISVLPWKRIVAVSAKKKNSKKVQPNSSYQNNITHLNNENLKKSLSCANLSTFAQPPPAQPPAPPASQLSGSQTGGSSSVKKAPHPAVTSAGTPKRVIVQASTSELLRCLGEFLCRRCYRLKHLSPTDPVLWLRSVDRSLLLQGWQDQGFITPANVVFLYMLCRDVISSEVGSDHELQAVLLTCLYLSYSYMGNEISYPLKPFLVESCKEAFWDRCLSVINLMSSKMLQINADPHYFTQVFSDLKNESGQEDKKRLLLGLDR
SR-BI DiI inh: blocks mouse SR-BI lipid uptake from DiI-HDL; AID 488896; hit rate 0.96% among 320,000; ldlA[mSR-BI] CHO cells, DiI-HDL uptake fluorescence, 3 h; inhibition, % at 12.5 µM;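 active = mean replicate inhibition of at least 70% and a set share of replicates each scoring 70 or more; inconclusive = meets just one of the two criteria; inactive = fails both criteria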;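 note: 0% = median of neutral control wells and 100% = median of positive control wells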
GSK3 alpha inh: inhibitors of human GSK-3 alpha kinase; ADP-Glo luminescence, 60 min; hit rate 0.1% among 320,000; P49840; inhibition, % at 10 µM;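 active = more than half of replicates show inhibition above 20%; inconclusive = some but at most half of replicates above 20% inhibition; inactive = no replicate shows inhibition above 20%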;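 note: GST-tagged GSK-3 alpha with peptide substrate and 25 µM ATP; 0% = DMSO neutral wells and 100% = GW8510 positive control wells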
Numbers without * were called inactive; ? = inconclusive; . = no result shown.

SMILES | GSK3beta inhib | SR-BI uptake up | CDK5 p35 inh | SR-BI DiI inh | GSK3 alpha inh
CC1=NN(c2nc(-c3ccc(C)cc3)cs2)C(=O)C1N=Nc1ccc(C(N)=O)cc1 (configuration not stated) | 0 | -81 | 1 | 81* | -1
Cc1cc2oc(=O)cc(-c3ccccc3)c2c(C)c1-c1ccc(N(C)C)cc1 | . | -78 | -3 | 78* | .
Cc1sc(NC(=O)C2CSC3(C)CCC(=O)N23)nc1-c1ccc(F)cc1 (configuration not stated) | -1 | -50 | 0 | 50 | 11
Cc1cc(Br)ccc1NC(=O)CN1C(=O)C2C3CC(c4ccccc4)C(C3)C2C1=O (configuration not stated) | -1 | -41 | -1 | 41 | -1
Cn1nnnc1SCC(=O)Nc1ccccc1C(N)=O | 4 | 21 | 3 | -21 | 2
CC(=O)Nc1scc(C)c1-c1nc2ccccc2s1 | 2 | -51 | 0 | 51 | -2
Cc1ccc(C(=O)c2cc([N+](=O)[O-])ccc2N2CCOCC2)c(C)c1 | 3 | -81 | -3 | 81* | .
COc1ccc(C2C3=C(CCCC3=O)Nc3n[nH]c(C)c32)cc1OC (configuration not stated) | 1 | 4 | 3 | -4 | 10
Cc1cccc(C(=O)OCC(=O)c2ccc3c(c2)NC(=O)CO3)c1 | . | 0 | 1 | 0 | -5
Cc1nc(N2CCCCC2)c2c(C)c(C(=O)Nc3cccc(C(F)(F)F)c3)sc2n1 | -1 | -78 | 0 | 78* | -5
COc1cc(/C=C2\C(=N)N3N=CSC3=NC2=O)cc(Br)c1OC(=O)c1ccco1 | 1 | -3 | -7 | 3 | 1
CC(=O)Nc1ccc(-c2c(C)cc3oc(=O)cc(-c4ccccc4)c3c2C)cc1 | . | -67 | -1 | 67 | .
Cc1ccc(-c2nc(N)sc2-c2ccc(C)cc2)cc1 | 2 | -73 | -1 | 73* | .
CCCN1C(=O)/C(=C/c2ccc(N3CCCC3)c(C)c2)NC1=S | 0 | -87 | -3 | 87* | 1
CCCCn1c(N)c(N(CCOC)C(=O)COC(=O)COc2c(C)cc(C)cc2C)c(=O)[nH]c1=O | 1 | 9 | -1 | -9 | -3
O=C(COC(=O)c1cc([N+](=O)[O-])ccc1N1CCOCC1)Nc1ccccc1OC(F)F | 1 | -74 | -1 | 74* | -3
COc1ccc(/C=N/NC(=O)c2ccc(COc3ccccc3Cl)o2)cc1 | -3 | 3 | 0 | -3 | -1
CC(C)C[C@@]12C(=O)N(c3cccc(Br)c3)C(=O)N1[C@H](c1ccc(F)cc1)[C@@H]1C(=O)N(C3CCCCC3)C(=O)[C@@H]12 | -11 | 11 | 1 | -11 | -1
COc1ccccc1Nc1nc(-c2sc(NC(=O)c3ccco3)nc2C)cs1 | 1 | -85 | -3 | 85* | -1
CCOC(=O)CSc1ccc2nnc(-c3ccncc3)n2n1 | 0 | 5 | -1 | -5 | 81*
COc1ccc(OC)c(NC(=O)c2cc(-c3cc(C)cc(C)c3O)n[nH]2)c1 | 0 | -77 | 2 | 77* | -1
CSc1ccccc1OCc1cc(C(=O)N(C)Cc2cc(C)[nH]n2)no1 | 3 | -37 | 0 | 37 | 0
Cc1cccc(Nc2nc(-c3sc(C)nc3C)cs2)c1 | -1 | -85 | 0 | 85* | -1
O=C(Nc1ccc(OCC(=O)N2CCOCC2)cc1)c1ccccc1F | 1 | 10 | 1 | -10 | -2
CS(=O)(=O)N1CCc2cc(C(=O)Nc3ccc(Cl)cc3)ccc21 | . | -63 | 1 | 63 | -2
CCn1cnnc1SCC(=O)Nc1ccccc1C(=O)NC1CC1 | . | 24 | -4 | -24 | 0
COc1cc(/C=C2\COC/C(=C\c3cc(OC)c(OC)c(OC)c3)C2=O)cc(OC)c1OC | -3 | -83 | -1 | 83* | .
COc1cccc(CN(C)C(=O)CN2C(=O)NC(c3ccccc3)(c3ccccc3)C2=O)c1 | . | 7 | 2 | -7 | .
COc1ccc(-c2cc3c(=O)n(CC(=O)NCc4ccc(C)cc4)ncn3n2)cc1 | 1 | 5 | 0 | -5 | 0
O=[N+]([O-])c1cccc(NC(=S)Nc2nc(-c3ccccc3Cl)cs2)c1 | 1 | -84 | -1 | 84* | 0
